Assay results: PMC3234294 (Analytical chemistry, 2011)
One block for each substance: values may come before it.

How the values were obtained:
[1] = CV of CH-19 modified Au electrode before and after Herceptin; assay type: physicochemical; conditions: upon surface deposition of CH-19 and Herceptin; 0.1 M NaClO4, 50 mV/s
[2] = test system: Avastin; test: QCM nonspecific binding of immobilized peptides to Avastin
Outline: (§1)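 A CH-19 peptide monolayer was self-assembled on an Au QCM electrode overnight at 4 °C, rinsed, and held in PBS. The non-target therapeutic antibodies were spiked in sequentially into the same cuvette, each as 1 μl into 999 μl PBS (final 1 μg/ml). Label-free frequency shift (ΔF) was followed in real time with a network/impedance analyzer.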

[3] = test system: Herceptin; test: QCM binding of immobilized HER2 mimotope-derived peptides to Herceptin; set-up: species or system humanized
[4] = test system: Rituxan; test: QCM nonspecific binding of immobilized peptides to Rituxan
Outline: as §1

[5] = test system: Herceptin; test: CH-19 piezoimmunosensor analytical performance for Herceptin detection; set-up: species or system humanized
[6] = EIS of CH-19 modified Au electrode before and after Herceptin; assay type: physicochemical; conditions: bare Au to CH-19 to binding with Herceptin; 0.01 Hz-100 kHz, 5 mV
[7] = test system: Cetuximab; test: QCM nonspecific binding of immobilized CH-19 to Cetuximab; conditions: CH-19 modified Au QCM electrode, PBS, final 1 μg/ml
Outline: as §1

[8] = test system: Herceptin; conditions: previously reported; ref 16 (Jiang et al.); cited from earlier work
[9] = QCM binding of antibodies to MUA sensor surface; conditions: 1 μl of 1 μg/μl MAb spiked into 1 ml PBS
Outline: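 Au QCM electrodes, bare or modified by overnight SAM formation at 4 °C (MUA or peptide monolayers), rinsed with water and placed in 1 ml PBS. Therapeutic monoclonal antibodies (1 μg/μl stock) were spiked sequentially, 1 μl each, into the cuvette. Frequency change was recorded against time with a network/impedance analyzer.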

[10] = QCM binding of antibodies to bare Au sensor surface; conditions: 1 μl of 1 μg/μl MAb spiked into 1 ml PBS
[11] = CH-19 modified Au QCM electrode, PBS, final 1 μg/ml
[12] = QCM, CV and EIS summarized, all four peptide designs

- redox peaks of Fe(CN)6 probe [1]: gradually disappeared
- frequency shift (ΔF) with Avastin [2, 11]: ~ 0 Hz
- Nonspecific binding activity with Avastin among peptide designs [2, 12]: lowest nonspecific binding activity
- Ka (affinity for Herceptin) ([3]; CH-19 modified gold QCM electrode (Figure S3)): 7.96e+08 M⁻¹
- Buffering effects on Herceptin/CH-19 interaction ([3]; Herceptin lowered 10 fold to 0.1 μg/ml, H2O, PBS or HBS-EP): similar
- Overall binding capacity with Herceptin among peptide designs [3, 12]: highest binding capacity with Herceptin
- Herceptin bound to the CH-19 modified gold QCM electrode (mass) ([3]; estimated by Sauerbrey's equation, ΔF of 1 Hz about 1 ng, PBS, 1 μg/ml Herceptin): ~ 225 ng
- frequency change (ΔF) with free Herceptin ([3]; simple buffer (1 ml HBS-EP), 1 μl Herceptin stock 1 μg/μl, no serum): ~ 275 Hz
- frequency shift (ΔF) with Rituxan [4, 11]: ~ 0 Hz
- Nonspecific binding activity with Rituxan among peptide designs [4, 12]: lowest nonspecific binding activity
- Nyquist plots (electron transfer resistance) [6]: enlarged step-by-step
- frequency shift (ΔF) with Cetuximab [7]: ~ 0 Hz
Substance: CGSGSGSQLGPYELWELSH [CH-19]
- sensitivity ([5]; PBS buffer): 0.52 Hz · ml/ng
- time to detection of Herceptin, in words ([5]; PBS buffer, frequency change vs time): within minutes
- detection limit ([5]; PBS buffer, S/N = 3, N ~ 1.85 Hz): 10.70 ng/mL
- detection limit ([5]; in simple buffers and in human serum samples (Table S3)): 0.038 nM
- detection limit ([5]; piezoimmunosensor assay, standard curve in HBS-EP buffer): 0.038 nM

- Binding to MUA sensor surface, in words [9]: appreciable
- Binding to bare Au sensor surface, in words [10]: negligible
Substance: Avastin: therapeutic MAb, control drug

- Binding to MUA sensor surface, in words [9]: appreciable
- Binding to bare Au sensor surface, in words [10]: negligible
Substance: Rituxan: therapeutic MAb, control drug

More lines, now with the values behind:

Substance: QLGPYELWELSH
- specific binding activities to Herceptin, in words [8]: exhibited specific binding activities to Herceptin

Substance: GPYELWELSH
- specific binding activities to Herceptin, in words [8]: exhibited specific binding activities to Herceptin
